# TMEM16A act – activators or potentiators of mouse TMEM16A chloride channel; Q8BHY3; HEK293 TMEM16A/YFP-H148Q/I152L, iodide quench fluorescence; hits give low values; B-score at 10 µM; 340,000 compounds, 0.3% hits; AID 623877;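 active = fluorescence-ratio B-score plate-corrected deviation score at least 3 library SD below zero, with starting fluorescence score within 5 deviations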;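 also: channel opened by trigger with iodide after compound preincubation; score built on the fluorescence ratio of max minus min over baseline; more negative score means more quench and so TMEM16A activation or potentiation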
# DNA FID counter – displaces DNA intercalator in HCV helicase counter-screen; 290,000 compounds, 0.17% hits; DNA fluorescent intercalator displacement, fluorescence; inhibition, % at 7.9 µM; in the data active = inhibition above about 37%;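 also: 0% = vehicle and 100% = reference compound; higher means more ethidium bromide displaced from hairpin DNA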
# Apaf-1 inh – blocks human Apaf-1 apoptosome activity. reconstituted apoptosome caspase-3 activity, DEVD-Rh110 fluorescence. 330,000 compounds, 0.71% hits. O14727. inhibition, % at 20 µM; active = inhibition of at least 40% at 20 µM;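 also: plate controls were DMSO wells for no effect and DEVD-CHO caspase inhibitor wells for full effect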
#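 Material: reconstituted apoptosome with Apaf-1, cytochrome c, caspase-9, procaspase-3, dATP. Technique: Rh110 fluorescence intensity. Buffer or medium: pH 7.5 Hepes buffer with CHAPS, BSA, DTT. Times: 30 min plus 50 min, RT.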
# ANO1 block – mouse TMEM16A channel inhibition, primary screen. Q8BHY3. HEK293 TMEM16A/YFP iodide influx fluorescence, ionomycin. normalized B-score (activity score, 25-100; higher = stronger inhibition) at 10 µM. 310,000 compounds, 1.2% hits. AID 588511;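 active = ratio plate-corrected score three or more library SD toward inhibition, starting fluorescence score within five deviations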;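 also: score derived from kinetic fluorescence span divided by baseline fluorescence per well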
# UBC13 inh – inhibitors of human UBC13 polyubiquitin chain formation; TR-FRET; inhibition, % at 20 µM; 330,000 compounds, 0.47% hits; in the data active = inhibition above about 45%, passing the limit was not always enough
# Target sequence (P61088 whole entry, looked up): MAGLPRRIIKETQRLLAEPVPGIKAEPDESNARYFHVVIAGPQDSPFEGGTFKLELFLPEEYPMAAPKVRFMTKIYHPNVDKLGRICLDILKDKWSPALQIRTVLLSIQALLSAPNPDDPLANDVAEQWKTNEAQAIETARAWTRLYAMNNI
# TMEM16A reconf – reconfirmed blocker of mouse TMEM16A calcium-activated chloride channel; shares compounds with ANO1 block; AID 652189; 2,300 compounds, 39% hits; HEK293 TMEM16A/YFP-H148Q, iodide quench fluorescence; ionomycin added to raise cell calcium; inhibition, % at 10 µM;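 active = mean duplicate percent inhibition, scaled so buffer wells are 0 and the reference blocker 100, over three buffer SD above buffer mean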
# HEK293 Ca mobil – counter-screen for TMEM16A inhibitors: effect on calcium mobilization | shares compounds with ANO1 block | TMEM16A/YFP HEK293, Fluo4 calcium mobilization | calcium response (% of ionomycin), % at 10 µM | 2,300 compounds, 2% hits | AID 652231;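 active = duplicate-averaged calcium signal over 20% of the ionomycin maximum, relative to buffer baseline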;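 also: each well's signal is peak minus trough fluorescence divided by its pre-addition baseline; 0% = buffer wells and 100% = ionomycin wells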
# YFP-HEK293 quench – acts in parental YFP-HEK293 cells lacking TMEM16A, counter-screen; shares compounds with ANO1 block; YFP ratio F(max-min)/F0 at 10 µM; iodide YFP quench, ionomycin; 2,300 tested, under 10 active;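 active = yellow fluorescent protein signal ratio exceeding the buffer control mean by over 5 SD of those controls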;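 also: ratio is mean of duplicate wells from kinetic YFP trace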
# ClC-1 inh – rat ClC-1 inhibition, TMEM16A specificity screen. shares compounds with ANO1 block. CHO ClC-1-YFP, iodide influx fluorescence quench; iodide control reads 0, buffer control 100. ratio percent, % at 10 µM. 2,300 tested, under 10 active;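 active = duplicate-mean ratio percent above the mean of iodide-only control wells, which defines zero, plus 5 of their SD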;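 also: higher percent means stronger block of ClC-1 iodide influx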
# An asterisk follows results filed as active; i = inactive; . = not tested or not shown. This is a sample that favours compounds with a hit; in the whole collection about 2.4% have one here.
SMILES,TMEM16A act,DNA FID counter,Apaf-1 inh,ANO1 block,UBC13 inh,TMEM16A reconf,HEK293 Ca mobil,YFP-HEK293 quench,ClC-1 inh
CCOC(=O)C1=CN(Cc2cccc(F)c2)S(=O)(=O)N(CC)C1c1ccc(C(F)(F)F)cc1 (stereo not drawn),.,.,18,.,.,.,.,.,.
O=C1c2cccc3c(N4CCCCC4)ccc(c23)C(=O)N1CCO,i,-26,15,i,-122,i,i,-1.1,-50
CCN(CC)CCCNC(=O)c1cc2c(-c3ccc(Cl)cc3)nn(C)c2s1,i,35,38,i,39,.,.,.,.
O=C(Nc1nc(-c2cccs2)c(C(=O)C(F)(F)F)s1)c1ccccc1,i,-3,6,100*,-12,53%*,i,-1.1,-18
CN(C(=O)c1cc(COc2ccc(F)c(F)c2)on1)C1CCOC1 (stereo not drawn),i,-12,-9,i,-1,.,.,.,.
Cc1cccc(S(=O)(=O)C(C#N)c2nc3ccccc3nc2N2CCOCC2)c1 (stereo not drawn),i,-13,8,100*,-17,i,i,-1,-14
COc1cc2cc(CN(CCc3cccc(C)c3)C(=S)NCCCN3CCOCC3)c(=O)[nH]c2cc1OC,i,21,8,i,25,.,.,.,.
CC1CC(C)CN(c2nc(N(C)c3ccccc3)nc(N)c2[N+](=O)[O-])C1 (stereo not drawn),i,-28,11,25*,3,i,i,-1.1,-16
Cc1ccc(OCC(=O)Nc2ccncc2)c(C)c1,i,0,-9,25*,4,i,i,-1.3,-10
Cc1cccc(-n2cnc3cc(C(=O)N4CCCCC4)ccc32)c1,i,-26,5,25*,3,i,i,-1.1,0
CCCOc1cc(N)ccc1C(=O)OCCN(CC)CC,i,.,-7,i,1,.,.,.,.
C/C(=N\NC(=O)CSc1nc(C)[nH]c1[N+](=O)[O-])c1ccc(F)cc1,i,3,-7,100*,7,i,i,-0.93,-3
Cc1c(C(C)(C)C)s/c(=N/S(=O)(=O)c2ccccc2)n1C,i,-16,2,100*,-2,i,i,-0.85,-14
Cc1ccc(S(=O)(=O)N2CCCC2C(=O)OCC(=O)Nc2ccc3c(c2)OCO3)cc1 (stereo not drawn),i,-18,9,i,7,.,.,.,.
FC(F)Oc1ccc(NC(=S)NNc2ccnc3cc(Cl)ccc23)cc1,i,-1,9,i,-9,.,.,.,.
CCOC(=O)CNC(=O)C(NC(=O)C1CCC(C)CC1)C(C)CC (stereo not drawn),i,-8,11,25*,-3,i,i,-1.1,-2
CCN(CC)CCCNC(=O)c1cc2nc(-c3ccccc3)cc(C(F)(F)F)n2n1,i,10,6,100*,7,i,i,-1.1,-10
CC1CN(C(=O)CCC(=O)N2CCN(c3cccc(C(F)(F)F)c3)CC2)c2ccccc2O1 (stereo not drawn),i,-41,17,25*,3,20%*,i,-0.95,-4
Cc1ccc(Nc2nc(Nc3ccc(C)cc3)nc(SC3=NCCS3)n2)cc1,i,-11,-9,i,-9,.,.,.,.
COc1ccc(C(=O)C2CCCN(S(=O)(=O)c3ccc(C(C)=O)cc3)C2)c(C)c1 (stereo not drawn),i,-46,14,25*,2,30%*,i,-0.89,-23
N#C/C(=N\Nc1cccc(Cl)c1)C(=O)c1ccccc1,i,-20,3,100*,-11,26%*,i,-1,-8
O=C(O)COC(=O)Cc1ccccc1Nc1c(Cl)cccc1Cl,i,-19,-12,i,-8,.,.,.,.
CN(C(=O)c1ccc(Br)o1)C1(C)CCS(=O)(=O)C1 (stereo not drawn),i,-5,3,i,-3,.,.,.,.
CC(=O)c1ccccc1OCc1ccc(S(=O)(=O)Cc2ccccc2)cc1,i,-33,9,25*,-1,34%*,i,-0.62,-14
CCN(CC(=O)NCc1cccs1)C(=O)c1ccc(S(=O)(=O)Nc2ccccc2Cl)cc1,i,.,-12,.,12,.,.,.,.
SMILES,TMEM16A act,DNA FID counter,Apaf-1 inh,ANO1 block,UBC13 inh,TMEM16A reconf,HEK293 Ca mobil,YFP-HEK293 quench,ClC-1 inh
O=C(O)c1ccccc1N/N=C/c1cc(Br)cc(Br)c1O,i,-7,8,25*,-1,78%*,i,-1,-21
CC(C)(C)OC(=O)N1CCC(NC(=O)c2nc[nH]c2C(=O)NC2CCN(C(=O)OC(C)(C)C)CC2)CC1,i,.,19,.,8,.,.,.,.
Cc1cccc(CC(Cc2nc3ccccc3[nH]2)c2nc3ccccc3[nH]2)c1 (stereo not drawn),i,13,-2,100*,-14,39%*,i,-0.89,-20
CCc1nc(SCC(=O)c2ccc3c(c2)OCCO3)c2ccccc2n1,i,-7,27,i,19,.,.,.,.
CCc1nnc(NS(=O)(=O)c2ccc(N=Cc3c(C)[nH]n(-c4ccc(Cl)cc4)c3=O)cc2)s1,i,-4,17,i,-19,.,.,.,.
COc1cc(OC)cc(N(C(=O)c2snc(C(N)=O)c2N)C(C(=O)NCC2CCCO2)c2ccc(C)o2)c1 (stereo not drawn),i,-38,10,i,4,.,.,.,.
O=C1CCCN1c1ccc(S(=O)(=O)NCCOc2ccccc2)cc1,i,-5,-1,i,5,.,.,.,.
CCCCN(CCCC)c1nc(OC)nc(-n2nnc(C(C)=O)c2C)n1,i,-24,20,25*,-1,17%*,i,-1.1,-12
CCCCN=c1scc(-c2ccc3c(c2)NC(=O)CO3)n1N=C1CCCC1,i,-4,19,i,-3,.,.,.,.
O=C(Cn1nnc2ccccc2c1=O)NCC1CCC(C(=O)O)CC1 (stereo not drawn),i,-1,-3,i,-3,.,.,.,.
CCCCC(=O)Oc1c(S(=O)(=O)c2ccccc2)c(C)nn1C(C)(C)C,i,-25,12,25*,3,i,i,-0.93,-4
Cc1csc(NC(=O)c2ccc(Cn3nc(C)c(Br)c3C)o2)n1,i,-26,4,100*,8,25%*,i,-0.83,-18
O=C(O)c1cccc(N2C(=O)c3ccc(Oc4ccc(Cl)cc4)cc3C2=O)c1,i,-30,0,i,-10,.,.,.,.
COC(=O)c1ccc(CNC(=O)COC(=O)C23CC4CC(CC(C4)C2)C3)cc1,i,-31,7,i,21,.,.,.,.

# Screening results: PubChem, several laboratories
